Assay results from ChEMBL document CHEMBL4828711, “Development of a selective matrix metalloproteinase 13 (MMP-13) inhibitor for the treatment of Osteoarthritis” (Eur J Med Chem, 2021).
Each block holds one molecule with its values, some of them ahead of it. Calls of active or inactive are those of the source. No cut-off for these calls is given here.

How the values were obtained:
Collagenase 3 [1] = target: T1, Collagenase 3 (Homo sapiens, UniProt P45452); experiment: Inhibition of MMP13 (unknown origin)
Outline: (§1)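 FRET assay with the catalytic domain of recombinant human MMP and a 5-FAM/QXL520 peptide substrate. Buffer was HEPES pH 7.5 with CaCl2, 0.01% Brij-35, 0.1 mg/ml BSA and 5% DMSO. Enzyme and compound were preincubated 10 min, then substrate was added. Fluorescence (ex 490/em 520 nm) was read every 5 min for 2 h at room temperature, and the initial linear slope was used. Curves had 12 doses, 3-fold dilutions from 100 μM, run in duplicate and averaged.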

[2] = target: 72 kDa type IV collagenase (Homo sapiens, UniProt P08253); experiment: Inhibition of recombinant human MMP2 using QXL520-gamma-Abu-Pro-Cha-Abu-Smc-His-Ala-Dab(5-FAM)-Ala-Lys-NH2 as substrate measured every 5 mins for 2 hrs by FRET assay; outline: as §1
72 kDa type IV collagenase, sequence (P08253 whole entry): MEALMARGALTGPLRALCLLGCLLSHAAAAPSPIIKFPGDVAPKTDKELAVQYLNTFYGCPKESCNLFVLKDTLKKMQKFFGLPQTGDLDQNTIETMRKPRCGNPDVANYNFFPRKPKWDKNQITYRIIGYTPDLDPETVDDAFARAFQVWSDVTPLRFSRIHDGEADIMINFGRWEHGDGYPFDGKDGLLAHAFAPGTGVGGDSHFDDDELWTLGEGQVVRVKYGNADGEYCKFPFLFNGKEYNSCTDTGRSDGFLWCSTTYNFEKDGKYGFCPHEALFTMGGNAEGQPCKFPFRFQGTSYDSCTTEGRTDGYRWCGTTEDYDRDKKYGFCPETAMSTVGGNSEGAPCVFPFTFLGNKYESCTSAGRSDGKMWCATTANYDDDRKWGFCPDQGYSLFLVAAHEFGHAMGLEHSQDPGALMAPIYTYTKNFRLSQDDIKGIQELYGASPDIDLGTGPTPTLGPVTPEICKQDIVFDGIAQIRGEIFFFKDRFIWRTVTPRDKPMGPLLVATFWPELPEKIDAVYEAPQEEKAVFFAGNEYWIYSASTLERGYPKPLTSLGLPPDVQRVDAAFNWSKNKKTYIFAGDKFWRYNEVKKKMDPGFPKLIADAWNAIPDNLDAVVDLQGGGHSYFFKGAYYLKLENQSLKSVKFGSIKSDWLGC

Stromelysin-2 = Stromelysin-2 (Homo sapiens, UniProt P09238); experiment: Inhibition of recombinant human MMP10 using QXL520-gamma-Abu-Pro-Cha-Abu-Smc-His-Ala-Dab(5-FAM)-Ala-Lys-NH2 as substrate measured every 5 mins for 2 hrs by FRET assay
Stromelysin-2, sequence (P09238 whole entry): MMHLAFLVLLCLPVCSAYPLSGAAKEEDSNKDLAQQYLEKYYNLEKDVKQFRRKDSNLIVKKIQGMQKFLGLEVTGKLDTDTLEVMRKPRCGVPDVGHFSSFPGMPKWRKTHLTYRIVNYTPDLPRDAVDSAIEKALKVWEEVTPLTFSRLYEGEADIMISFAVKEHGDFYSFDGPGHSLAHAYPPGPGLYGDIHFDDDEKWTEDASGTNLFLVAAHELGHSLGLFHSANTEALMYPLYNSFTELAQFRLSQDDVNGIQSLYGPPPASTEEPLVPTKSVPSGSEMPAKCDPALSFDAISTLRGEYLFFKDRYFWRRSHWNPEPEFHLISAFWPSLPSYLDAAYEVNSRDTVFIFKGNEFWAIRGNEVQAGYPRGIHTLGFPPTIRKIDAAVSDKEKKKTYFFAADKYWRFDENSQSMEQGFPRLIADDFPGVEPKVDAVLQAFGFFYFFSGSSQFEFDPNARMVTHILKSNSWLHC

[3] = Stability in rat liver microsomes assessed as parent compound remaining at 1 uM measured after 60 mins in presence of NADPH by LC-MS/MS analysis; format: ADME, Microsome; settings: read-out: Stability
Outline: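 Compound at 1 μM was incubated with 0.3 mg/ml rat liver microsomes in 100 mM potassium phosphate pH 7.4 with 2 mM NADPH and 3 mM MgCl2, in duplicate at 37 °C for 60 min. A control without NADPH was run alongside. Samples at 0 and 60 min were quenched in cold acidified acetonitrile with internal standards, and percent parent remaining was measured by LC-MS/MS.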

Rattus norvegicus [4] = experiment: Chondro-protective activity in MIA-induced Sprague-Dawley rat osteoarthritis model assessed as reduction in proteoglycan loss on LFC at 1 mg, ia administered once per week for 3 weeks starting from 5 days post MIA treatment and measured after 26 days post MIA injection; format: functional; design: scale not given: the % may be the effect or the level left
Outline: (§2)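 Male Sprague-Dawley rats (175–200 g) received 2 mg MIA in 40 μl into the right knee. Saline suspensions were given intra-articularly on days 5, 12 and 19, with 8 rats per group and 5 naive rats. Right knees were taken on day 26, then formalin-fixed, decalcified, paraffin-sectioned and toluidine blue-stained. A veterinary pathologist scored cell loss (area without viable chondrocytes), proteoglycan loss (staining intensity), bone resorption and osteophytes. Statistics were ANOVA or Kruskal-Wallis with post-tests versus vehicle.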

Collagenase 3 [5] = target: T1, Collagenase 3; experiment: Inhibition of recombinant human MMP13 using QXL520-gamma-Abu-Pro-Cha-Abu-Smc-His-Ala-Dab(5-FAM)-Ala-Lys-NH2 as substrate measured every 5 mins for 2 hrs by FRET assay
Outline: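 Catalytic domain of human recombinant MMP-13. Buffer: HEPES pH 7.5, CaCl2, 0.01% Brij-35, 0.1 mg/ml BSA and 5% DMSO. Compound was preincubated with enzyme for 10 min before substrate addition. Fluorescence (ex 490, em 520 nm) was read at room temperature. IC50 came from initial linear slopes over 12 doses, 3-fold dilutions from 100 μM, in duplicate, reported as the mean.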

Rattus norvegicus [6] = experiment: Chondro-protective activity in MIA-induced Sprague-Dawley rat osteoarthritis model assessed as reduction in cell loss on lateral tibial plateau at 1 mg, ia administered once per week for 3 weeks starting from 5 days post MIA treatment and measured after 26 days post MIA injection; format: functional; design: scale not given: the % may be the effect or the level left; outline: as §2
[7] = target: Matrix metalloproteinase-9 (Homo sapiens, UniProt P14780); experiment: Inhibition of recombinant human MMP9 using QXL520-gamma-Abu-Pro-Cha-Abu-Smc-His-Ala-Dab(5-FAM)-Ala-Lys-NH2 as substrate measured every 5 mins for 2 hrs by FRET assay; outline: as §1
Matrix metalloproteinase-9, sequence (P14780 whole entry): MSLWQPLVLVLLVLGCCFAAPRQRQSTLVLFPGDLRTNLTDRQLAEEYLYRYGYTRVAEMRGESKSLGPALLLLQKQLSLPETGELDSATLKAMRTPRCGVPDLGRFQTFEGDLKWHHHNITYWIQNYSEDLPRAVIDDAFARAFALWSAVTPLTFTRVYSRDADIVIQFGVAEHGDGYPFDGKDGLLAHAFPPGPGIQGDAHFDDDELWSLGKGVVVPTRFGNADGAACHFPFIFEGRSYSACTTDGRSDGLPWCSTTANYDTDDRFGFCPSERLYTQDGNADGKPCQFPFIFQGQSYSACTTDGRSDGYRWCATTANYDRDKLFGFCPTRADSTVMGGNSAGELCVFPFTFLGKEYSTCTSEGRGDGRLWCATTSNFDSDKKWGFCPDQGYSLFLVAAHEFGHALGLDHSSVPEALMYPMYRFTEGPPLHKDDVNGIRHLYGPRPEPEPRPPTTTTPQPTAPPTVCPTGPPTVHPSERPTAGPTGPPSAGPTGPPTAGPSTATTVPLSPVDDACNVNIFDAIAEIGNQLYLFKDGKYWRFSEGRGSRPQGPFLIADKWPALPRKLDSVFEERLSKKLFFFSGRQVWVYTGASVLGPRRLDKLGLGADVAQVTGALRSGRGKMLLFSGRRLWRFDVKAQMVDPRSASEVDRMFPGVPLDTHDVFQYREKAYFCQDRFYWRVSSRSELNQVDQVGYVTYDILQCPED

Neutrophil collagenase = Neutrophil collagenase (Homo sapiens, UniProt P22894); experiment: Inhibition of recombinant human MMP8 using QXL520-gamma-Abu-Pro-Cha-Abu-Smc-His-Ala-Dab(5-FAM)-Ala-Lys-NH2 as substrate measured every 5 mins for 2 hrs by FRET assay; outline: as §1
Neutrophil collagenase, sequence (P22894 whole entry): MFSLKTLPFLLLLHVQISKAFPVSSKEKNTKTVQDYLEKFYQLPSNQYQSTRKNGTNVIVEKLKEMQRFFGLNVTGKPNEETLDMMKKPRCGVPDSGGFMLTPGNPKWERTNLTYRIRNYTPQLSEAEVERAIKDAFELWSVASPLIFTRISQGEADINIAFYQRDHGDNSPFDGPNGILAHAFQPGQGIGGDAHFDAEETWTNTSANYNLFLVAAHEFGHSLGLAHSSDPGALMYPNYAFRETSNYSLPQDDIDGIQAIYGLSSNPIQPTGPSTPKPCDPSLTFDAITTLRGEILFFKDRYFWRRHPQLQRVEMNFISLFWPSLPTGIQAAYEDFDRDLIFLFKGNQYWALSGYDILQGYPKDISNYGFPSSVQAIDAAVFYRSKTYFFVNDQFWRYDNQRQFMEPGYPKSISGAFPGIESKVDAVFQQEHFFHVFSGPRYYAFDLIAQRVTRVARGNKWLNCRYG

[8] = target: Macrophage metalloelastase (Homo sapiens, UniProt P39900); experiment: Inhibition of recombinant human MMP12 using QXL520-gamma-Abu-Pro-Cha-Abu-Smc-His-Ala-Dab(5-FAM)-Ala-Lys-NH2 as substrate measured every 5 mins for 2 hrs by FRET assay; outline: as §1
Macrophage metalloelastase, sequence (P39900 whole entry): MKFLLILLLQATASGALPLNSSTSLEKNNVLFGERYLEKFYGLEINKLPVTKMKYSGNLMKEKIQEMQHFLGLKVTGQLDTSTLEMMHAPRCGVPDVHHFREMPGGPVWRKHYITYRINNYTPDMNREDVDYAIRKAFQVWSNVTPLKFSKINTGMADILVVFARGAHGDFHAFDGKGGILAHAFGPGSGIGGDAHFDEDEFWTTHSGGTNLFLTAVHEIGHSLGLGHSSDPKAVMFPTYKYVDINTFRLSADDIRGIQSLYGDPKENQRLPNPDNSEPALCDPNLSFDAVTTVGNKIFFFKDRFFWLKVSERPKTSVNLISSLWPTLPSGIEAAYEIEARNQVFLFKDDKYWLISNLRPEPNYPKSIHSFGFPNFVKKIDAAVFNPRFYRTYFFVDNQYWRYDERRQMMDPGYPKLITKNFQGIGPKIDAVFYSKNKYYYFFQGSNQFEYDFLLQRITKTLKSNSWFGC

Matrilysin = target: T2, Matrilysin (Homo sapiens, UniProt P09237); experiment: Inhibition of recombinant human MMP7 using QXL520-gamma-Abu-Pro-Cha-Abu-Smc-His-Ala-Dab(5-FAM)-Ala-Lys-NH2 as substrate measured every 5 mins for 2 hrs by FRET assay; outline: as §1
T2 sequence (P09237 whole entry): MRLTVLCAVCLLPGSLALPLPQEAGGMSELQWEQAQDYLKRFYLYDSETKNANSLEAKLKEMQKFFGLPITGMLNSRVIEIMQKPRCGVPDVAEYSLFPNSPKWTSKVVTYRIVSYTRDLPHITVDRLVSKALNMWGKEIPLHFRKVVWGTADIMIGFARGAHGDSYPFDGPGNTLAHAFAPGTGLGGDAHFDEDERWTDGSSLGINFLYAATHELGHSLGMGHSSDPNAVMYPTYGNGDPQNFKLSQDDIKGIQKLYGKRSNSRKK

Stromelysin-1 = Stromelysin-1 (Homo sapiens, UniProt P08254); experiment: Inhibition of recombinant human MMP3 using QXL520-gamma-Abu-Pro-Cha-Abu-Smc-His-Ala-Dab(5-FAM)-Ala-Lys-NH2 as substrate measured every 5 mins for 2 hrs by FRET assay; outline: as §1
Stromelysin-1, sequence (P08254 whole entry): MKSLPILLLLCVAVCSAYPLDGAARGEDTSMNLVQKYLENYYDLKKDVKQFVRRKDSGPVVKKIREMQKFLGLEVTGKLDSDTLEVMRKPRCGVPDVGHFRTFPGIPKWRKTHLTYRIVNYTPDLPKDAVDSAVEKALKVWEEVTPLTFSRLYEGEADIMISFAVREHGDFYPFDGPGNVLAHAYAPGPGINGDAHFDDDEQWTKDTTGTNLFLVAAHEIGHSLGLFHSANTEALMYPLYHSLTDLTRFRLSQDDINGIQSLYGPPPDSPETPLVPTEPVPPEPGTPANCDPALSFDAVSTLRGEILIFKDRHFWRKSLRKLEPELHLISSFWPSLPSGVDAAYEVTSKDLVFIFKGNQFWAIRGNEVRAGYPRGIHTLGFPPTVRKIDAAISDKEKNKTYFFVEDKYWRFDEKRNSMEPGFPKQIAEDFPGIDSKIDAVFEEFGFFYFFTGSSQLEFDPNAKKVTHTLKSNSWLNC

Interstitial collagenase = target: T3, Interstitial collagenase (Homo sapiens, UniProt P03956); experiment: Inhibition of recombinant human MMP1 using QXL520-gamma-Abu-Pro-Cha-Abu-Smc-His-Ala-Dab(5-FAM)-Ala-Lys-NH2 as substrate measured every 5 mins for 2 hrs by FRET assay; outline: as §1
T3 sequence (P03956 whole entry): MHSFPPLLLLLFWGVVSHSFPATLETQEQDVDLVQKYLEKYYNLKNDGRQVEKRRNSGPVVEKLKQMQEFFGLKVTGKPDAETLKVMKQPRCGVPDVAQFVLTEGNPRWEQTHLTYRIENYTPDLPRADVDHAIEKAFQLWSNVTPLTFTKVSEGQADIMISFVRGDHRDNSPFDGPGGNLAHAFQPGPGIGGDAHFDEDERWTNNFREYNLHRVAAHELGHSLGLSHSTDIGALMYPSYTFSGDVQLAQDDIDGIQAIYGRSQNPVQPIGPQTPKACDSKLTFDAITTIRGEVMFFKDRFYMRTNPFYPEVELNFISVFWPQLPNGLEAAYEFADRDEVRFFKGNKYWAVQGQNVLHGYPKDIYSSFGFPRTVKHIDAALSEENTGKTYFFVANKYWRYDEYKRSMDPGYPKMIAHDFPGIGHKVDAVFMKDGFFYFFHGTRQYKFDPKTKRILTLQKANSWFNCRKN

Rattus norvegicus [9] = experiment: Chondro-protective activity in MIA-induced Sprague-Dawley rat osteoarthritis model assessed as reduction in proteoglycan loss on LTP at 1 mg, ia administered once per week for 3 weeks starting from 5 days post MIA treatment and measured after 26 days post MIA injection; format: functional; design: scale not given: the % may be the effect or the level left; outline: as §2
[10] = target: Matrix metalloproteinase-14 (Homo sapiens, UniProt P50281); experiment: Inhibition of recombinant human MMP14 using QXL520-gamma-Abu-Pro-Cha-Abu-Smc-His-Ala-Dab(5-FAM)-Ala-Lys-NH2 as substrate measured every 5 mins for 2 hrs by FRET assay; outline: as §1
Rattus norvegicus [11] = experiment: Chondro-protective activity in MIA-induced Sprague-Dawley rat osteoarthritis model assessed as reduction in proteoglycan loss on MTP at 1 mg, ia administered once per week for 3 weeks starting from 5 days post MIA treatment and measured after 26 days post MIA injection; format: functional; design: scale not given: the % may be the effect or the level left; outline: as §2
[12] = Stability in rat liver microsomes; format: ADME, Microsome
Outline: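 Rat liver microsomes at 0.3 mg/ml protein with 1 μM compound, in 100 mM potassium phosphate pH 7.4, 2 mM NADPH, 3 mM MgCl2. Incubated in duplicate for 60 min at 37 °C with shaking, with a duplicate NADPH-free control. Sampled at T=0 and 60 min into cold acidified acetonitrile with internal standards. Percent parent remaining measured by LC-MS/MS (ESI, MRM).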

Rattus norvegicus [13] = experiment: Chondro-protective activity in MIA-induced Sprague-Dawley rat osteoarthritis model assessed as reduction of bone resorption in lateral femoral condyle at 0.06 mg, ia administered once per week for 3 weeks starting from 5 days post MIA treatment and measured after 26 days post MIA injection; format: functional; design: scale not given: the % may be the effect or the level left; outline: as §2
Rattus norvegicus [14] = experiment: Chondro-protective activity in MIA-induced Sprague-Dawley rat osteoarthritis model assessed as reduction of osteophyte score at 0.06 mg, ia administered once per week for 3 weeks starting from 5 days post MIA treatment and measured after 26 days post MIA injection; format: functional; design: scale not given: the % may be the effect or the level left; outline: as §2
Rattus norvegicus [15] = experiment: Chondro-protective activity in MIA-induced Sprague-Dawley rat osteoarthritis model assessed as reduction of bone resorption in medial femoral condyle at 0.06 mg, ia administered once per week for 3 weeks starting from 5 days post MIA treatment and measured after 26 days post MIA injection; format: functional; design: scale not given: the % may be the effect or the level left; outline: as §2
Rattus norvegicus [16] = experiment: Chondro-protective activity in MIA-induced Sprague-Dawley rat osteoarthritis model assessed as reduction of cell loss at 0.06 mg, ia administered once per week for 3 weeks starting from 5 days post MIA treatment and measured after 26 days post MIA injection; format: functional, organism-based; outline: as §2
Rattus norvegicus [17] = experiment: Chondro-protective activity in MIA-induced Sprague-Dawley rat osteoarthritis model assessed as reduction of bone resorption in tibia at 0.06 mg, ia administered once per week for 3 weeks starting from 5 days post MIA treatment and measured after 26 days post MIA injection; format: functional; design: scale not given: the % may be the effect or the level left; outline: as §2

- IC50 [2]: > 100 µM
- IC50 (Stromelysin-2): 1000 nM
- remaining at 1 h, 1 µM [3]: 99%
- IC50 (Collagenase 3 [5]): 4.8 nM
- IC50 [7]: 74 µM
- IC50 (Neutrophil collagenase): 98 µM
- IC50 [8]: > 100 µM
- IC50 (Matrilysin): > 100 µM
- IC50 (Stromelysin-1): > 100 µM
- IC50 (Interstitial collagenase): > 100 µM
- IC50 [10]: > 100 µM
Structure (SMILES): [2H]C([2H])(NC(=O)c1cc(C(=O)NCc2ccc(F)c(C)c2)ncn1)c1ccc(C(=O)O)cc1
- Activity (Rattus norvegicus [4]): 15%
- Activity (Rattus norvegicus [6]): 8%
- Activity (Rattus norvegicus [9]): 15%
- Activity (Rattus norvegicus [11]): 15%

- remaining at 1 h, 1 µM [3]: 90%
Structure (SMILES): Cc1cc(CNC(=O)c2cc(C(=O)NCc3ccc(C(=O)O)cc3)ncn2)ccc1F

- Stability [12]: 0.6%
Structure (SMILES): Cc1cc(CNC(=O)c2cc(C(=O)NCc3ccc(F)c(C)c3)ncn2)ccc1F

The next lines start with the molecule.

Structure (SMILES): C[C@@H](NC(=O)c1cc(C(=O)NCc2ccc(-c3nnn[nH]3)cc2)ncn1)c1ccccc1
- IC50 (Collagenase 3 [1]): > 100 nM

Structure (SMILES): C[C@H](NC(=O)c1cc(C(=O)NCc2ccc(-c3nnn[nH]3)cc2)ncn1)c1ccccc1
- IC50 (Collagenase 3 [1]): < 10 nM

Structure (SMILES): C[C@]12C=CC(=O)C=C1CC[C@H]1[C@@H]3C[C@@H](O)[C@](O)(C(=O)CO)[C@@]3(C)C[C@H](O)[C@@]12F [TRIAMCINOLONE]
- Activity (Rattus norvegicus [13]): 49%
- Activity (Rattus norvegicus [14]): 40%
- Activity (Rattus norvegicus [15]): 49%
- Activity (Rattus norvegicus [16]): inactive
- Activity (Rattus norvegicus [17]): 34%
